Measured values from different studies.
Protocols differ between the studies behind these lines.

COc1ccc(C=NNC(=S)Nc2ccc(C#N)cc2)cc1 — CC50 (CRFK; cell growth or viability, MTS): > 100 µg/mL
CCC(CC)O[C@@H]1C=C(C(=O)O)C[C@H](N)[C@H]1NC(C)=O — CC50 (MDCK; cell growth or viability, MTT; 72 h): > 200 µM
CC[C@@]1(O)C(=O)OCc2c1cc1n(c2=O)Cc2cc3ccccc3nc2-1 — Papp A→B (MDCK; Caco-2; 0.5 µM, 105 min, pH 7.4): 27 ×10⁻⁶ cm/s
O=C(CCCN1CCC(O)(c2ccc(Cl)cc2)CC1)c1ccc(Br)cc1 — IC50 (K562; cell growth or viability): 41.2 µM
N#Cc1ccc(NC(=S)NN)cc1 — CC50 (CRFK; cell growth or viability, MTS): 84.6 µg/mL
CC(N)C12CC3CC(CC(C3)C1)C2 (stereo not drawn) — CC50 (MDCK; cell growth or viability, MTT; 72 h): 62 µM
CC(C)[C@H](N)C(=O)N1CCC[C@H]1B(O)O — viability (K562; cell growth or viability, ATP luminescence; 60 µM, 5 days): 98%
Nc1nc(O)c2ncn(COC(CO)CO)c2n1 — CC50 (CRFK; cell growth or viability, MTS): > 100 µM
CC(C)(C)NC(=O)N[C@H](C(=O)N1C[C@H]2[C@@H]([C@H]1C(=O)NC(CC1CCC1)C(=O)C(N)=O)C2(C)C)C(C)(C)C (stereo partly drawn) — CC50 (MDCK; cell growth or viability, neutral red; 48 h): > 100 µM
